This is a sample that favours compounds with a hit; in the whole collection about 4.4% have one here.
Tb MetRS inh – T. brucei MetRS inhibitors, primary screen, biochemical, luminescence; methionyl-tRNA synthetase (Trypanosoma brucei brucei); purified T. brucei MetRS, ATP depletion, Kinase-Glo luminescence; inhibition, % at 11.9 µM; 0.4% of 360,000 active; AID 624268, 2012;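 active = inhibition above a per-plate cutoff of the control wells' mean inhibition plus 3 SD, cut at about 5.5% in these data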;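 also: 0% = DMSO wells median and 100% = median of wells with control inhibitor compound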
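Material – parasite MetRS enzyme · Medium – HEPES-MgCl2-KCl buffer plus DTT, spermine, BSA, pyrophosphatase · Reagent – ATP, methionine and E. coli bulk tRNA substrates · Times – 15 min enzyme-compound preincubation, 2 h reaction, 10 min detection, 25 °C · Measured by – luminescence of leftover ATP · Evaluation – percent inhibition relative to median high and low control wells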
m5-HT2A agonist – mouse Htr2a agonists via beta-arrestin recruitment, primary screen, cell-based, luminescence | 5-hydroxytryptamine receptor 2A (Mus musculus), P35363 | CHO-K1 mHTR2A beta-arrestin complementation; percent of 30 µM serotonin response | activation, % at 7.6 µM | 0.66% of 360,000 active;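 active = activation above a run cutoff, the mean activation of all tested compounds plus 3 SD, cut at about 14% in these data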;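 also: 0% = plate median of compound wells and 100% = 30 µM serotonin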
AHR act – AHR activators, primary screen, cell-based, luminescence, luciferase reporter, human. AHR-responsive luciferase reporter cells. activation, % at 5 µM. AID 2796, 2010. Aryl hydrocarbon receptor (Homo sapiens), P35869. 2.5% of 320,000 active; in the data active = activation above about 47%;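 also: 0% = vehicle wells and 100% = reference agonist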
MsrA inh – bovine MsrA enzyme inhibitors, primary screen, biochemical, absorbance, HTS; 0.75% of 360,000 active; Methionine sulfoxide reductase A (Bos taurus); inhibition, % at 15.5 µM; purified bovine MsrA, absorbance read-out; in the data active = inhibition above about 4.5%;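 also: 0% = vehicle wells with enzyme and 100% = reference inhibitor wells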
MsrA act – bovine MsrA enzyme activators, primary screen, biochemical, absorbance, HTS. Methionine sulfoxide reductase A (Bos taurus). purified bovine MsrA, absorbance read-out. activation, % at 10.6 µM. 0.3% of 360,000 active. AID 602163, 2012; in the data active = activation above about 7.5%;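 also: 0% = vehicle and 100% = reference activator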
AI-2 QS mod – Vibrio harveyi AI-2 quorum sensing modulators, primary screen, JMH597 strain, luminescence/OD600 ratio | Vibrio harveyi JMH597 AI-2 luminescence/OD600 ratio, 9 h; active compounds read low; strain lacks LuxN and CqsS sensors; 0 = neutral-control median | activity change, % at 7.5 µM | 0.4% of 300,000 active; in the data active = activity change below about -75%, passing the limit was not always enough;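 also: luminescence divided by OD600 gain over 9 h not by final OD600 alone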
AHR act cf – AHR activators, confirmation, cell-based, luminescence, luciferase reporter, human | shares compounds with AHR act | human cells, AHR-responsive luciferase reporter | activation, % at 9 µM | 87% of 2,300 active; in the data active = activation above about 49%;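 also: HepG2 hepatoma cells carrying a DRE-driven firefly luciferase reporter; 0% = vehicle wells and 100% = reference agonist wells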
PXR counter – human PXR activators, counter-screen for AHR activator project, cell-based, luciferase luminescence; activation, % at 11.6 µM; 88% of 2,300 active; cell-based PXR reporter; shares compounds with AHR act; in the data active = activation above about 11%;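 also: human hepatoma DPX-2 cells expressing full-length human PXR; 0% = DMSO and 100% = reference agonist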
Target sequence (O75469 whole entry, looked up): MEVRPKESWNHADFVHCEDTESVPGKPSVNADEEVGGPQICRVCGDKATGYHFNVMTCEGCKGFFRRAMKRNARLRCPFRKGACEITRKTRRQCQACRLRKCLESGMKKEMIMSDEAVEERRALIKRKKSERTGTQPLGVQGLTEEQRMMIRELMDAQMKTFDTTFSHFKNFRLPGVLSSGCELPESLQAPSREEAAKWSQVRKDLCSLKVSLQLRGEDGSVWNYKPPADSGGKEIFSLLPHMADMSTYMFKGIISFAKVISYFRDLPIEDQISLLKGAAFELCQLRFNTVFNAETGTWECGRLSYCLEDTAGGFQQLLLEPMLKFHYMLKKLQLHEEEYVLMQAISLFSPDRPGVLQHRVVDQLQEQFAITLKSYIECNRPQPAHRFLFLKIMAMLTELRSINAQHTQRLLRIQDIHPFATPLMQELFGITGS
An asterisk follows results filed as active; nt = no result given.

SMILES | Tb MetRS inh | m5-HT2A agonist | AHR act | MsrA inh | MsrA act | AI-2 QS mod | AHR act cf | PXR counter
COc1ccccc1-c1nc(-c2ccncc2)no1 | -1 | 2 | 80* | -1 | 1 | 18 | 83* | 35*
Cc1cccc(-n2c(SCC(=O)N3CCC(C(=O)O)CC3)nc3ccccc3c2=O)c1C | -1 | 5 | -1 | 0 | -6 | 18 | nt | nt
CC(C)OC(=O)/C(=C\c1cccnc1)NC(=O)c1ccccc1 | 0 | 4 | 2 | 0 | -3 | 9 | nt | nt
COc1cc(SC)ccc1C(=O)OCC(=O)N1CCN(C(C)=O)CC1 | 0 | 8 | 1 | 0 | -2 | 18 | nt | nt
COc1cc2cc(CN(CCc3ccccc3C)C(=S)NCCCN(C)C)c(=O)[nH]c2cc1OC | 0 | -8 | 2 | 2 | -4 | 7 | nt | nt
C#CCNC(=O)C1=C[C@H](C(C)(C)C)C[C@H](OCCCCO)O1 | 0 | -1 | 3 | 1 | -11 | 22 | nt | nt
O=C(NCCc1ccccc1)c1c[nH]c2c(F)cccc2c1=O | 0 | -1 | 141* | 0 | -1 | 22 | 130* | 83*
Cn1c(=O)c([N+](=O)[O-])c(NCCCn2ccnc2)c2ccccc21 | 0 | -3 | 80* | 0 | 2 | 15 | 110* | 27*
Nc1nc(NCC2CCCO2)nc(Nc2cccc(Cl)c2)c1[N+](=O)[O-] (stereo not drawn) | -1 | 12 | 99* | -1 | -11 | 9 | 27 | 16*
O=C(C(=O)N1CCC(CNC(=O)C2COc3ccccc3O2)CC1)c1cc2ccccc2o1 (stereo not drawn) | nt | nt | nt | 1 | nt | nt | nt | nt
O=C(c1ccc2c(c1)C(=O)NC2=O)c1ccc2c(c1)C(=O)NC2=O | nt | nt | nt | 1 | nt | nt | nt | nt
O=C(O)c1ccccc1C(=O)Nc1ccc(Oc2cccc3ccccc23)cc1 | -1 | 0 | nt | 0 | -1 | 41 | nt | nt
CC(C)(C)c1ccccc1NC(=O)CN1C(=O)NC2(CCCCCC2)C1=O | 0 | -1 | 2 | 1 | -3 | nt | nt | nt
COc1ccc(CCNC(=O)c2cnc3scc(C)n3c2=O)cc1OC | 0 | -2 | 105* | 3 | -4 | 22 | 94* | 40*
Cc1nc(NC2=NCN(CCCN3CCOCC3)CN2)nc2c(C)cccc12 | -1 | -2 | 125* | nt | -7 | nt | 74* | nt
COc1cc(C2C3=C(CCCC3=O)Nc3[nH]n(-c4ccccc4)c(=O)c32)cc(OC)c1OC (stereo not drawn) | 0 | -3 | 0 | 2 | -3 | 19 | nt | nt
O=C(CSc1nccn1-c1ncc(C(F)(F)F)cc1Cl)c1ccc(Br)cc1 | -1 | -1 | 36 | nt | -1 | -22 | nt | nt
Cc1sc2ncnc(NCCCn3ccnc3)c2c1C | 0 | 2 | 127* | 0 | -5 | 15 | 102* | 22*
O=C(c1ccc2ccccc2n1)N1CCN(c2ccccc2O)CC1 | 0 | 3 | 92* | 1 | -8 | -14 | 107* | 40*
CC1Cc2ccccc2N1C(=O)COC(=O)c1ccc(N(C)C)cc1 (stereo not drawn) | 0 | -2 | 1 | 0 | 0 | nt | nt | nt
O=C(Nc1nc2c(F)cccc2s1)c1ccco1 | 0 | -1 | 121* | 2 | -1 | 39 | 72* | 49*
Brc1ccc(-c2csc(Nc3nc(-c4ccc(Br)cc4)cs3)n2)cc1 | 0 | -1 | 85* | 0 | -5 | 17 | 116* | 17*
COc1ccccc1CNC(=O)c1oc2ccccc2c1C | 0 | -6 | 41 | 1 | -2 | 14 | nt | nt
O=C(Nc1cc(F)c(Br)cc1F)c1ccc(Cl)cc1 | 0 | -8 | 83* | 2 | 3 | 8 | 98* | 31*

Screening data deposited in PubChem by several laboratories.
